Converted amounts (≈) assume the structure as drawn.
Tests used:
[1] = test system: CEM-TK(-); test: Cytotoxic concentration which is required to reduce CEM/TK- cell viability by 50%.; format: functional; settings: Homo sapiens
[2] = test system: CEM-TK(-); test: 50% effective concentration of compound which is required to protect Thymidine kinase deficient human CEM (CEM/TK-) cells against HIV-2.; format: functional, cell-based
[3] = test system: CCRF-CEM; test: Cytotoxic concentration which is required to reduce human CEM cell viability by 50%.; format: functional
In short: (§1)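 Human CEM or Molt-4 cells seeded at 7.5 × 10^5 cells/mL with varying compound concentrations. Incubated 3 days at 37 °C in humidified CO2. Viable cells counted with a Coulter counter. Value is the concentration reducing viable cell number by 50%.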

[4] = test system: CCRF-CEM; test: 50% effective concentration of compound which is required to protect human CEM cells against HIV-1 induced giant cell formation.; format: functional, cell-based
In short: (§2)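 CEM cells at 250000–300000 cells/mL infected with HIV-1 (IIIB) or HIV-2 (ROD) at 100 CCID50/mL. Infected cells mixed with serial compound dilutions and incubated 4 days at 37 °C. Syncytium (giant cell) formation then scored. Values averaged over two independent experiments.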

[5] = test system: CCRF-CEM; test: 50% effective concentration of compound which is required to protect human CEM cells against HIV-2 induced giant cell formation.; format: functional, cell-based; in short: as §2
[6] = test system: MT4; test: 50% effective concentration of compound which is required to protect human MT-4 cells against cytopathogenicity of HIV-1.; format: functional, cell-based
[7] = test system: MT4; test: 50% effective concentration of compound which is required to protect human MT-4 cells against cytopathogenicity of HIV-2.; format: functional, cell-based
[8] = test system: MT4; test: Cytotoxic concentration which is required to reduce human MT-4 cell viability by 50%.; format: functional
[9] = Selectivity index of HIV-1 and HIV-2 with respect to CEM cells; format: functional, CCRF-CEM
In short: (§3)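 Selectivity index calculated as average CC50 divided by average EC50. Each average comes from two independent experiments, using HIV-1 (IIIB) and HIV-2 (ROD) in CEM or MT-4 cells.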

[10] = Selectivity index of HIV-1 and HIV-2 with respect to MT-4 cells; format: functional, MT4; in short: as §3
[11] = test system: E6SM; test: 50% Minimum inhibitory concentration which is required to reduce cytopathogenicity induced by (196) strain of HSV-2 virus on human E6SM cells.; format: functional
In short: (§4)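 Confluent cell monolayers infected with 100 CCID50 virus and left 1 h for adsorption. Residual virus then removed and compound added at serial dilutions (400, 200, 100 ... µg/mL). Value is the concentration giving 50% reduction of CPE.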

[12] = test system: E6SM; test: 50% Minimum inhibitory concentration which is required to reduce cytopathogenicity induced by (G) strain of HSV-2 virus on human E6SM cells.; format: functional; in short: as §4
[13] = test system: E6SM; test: 50% Minimum inhibitory concentration which is required to reduce cytopathogenicity induced by (KOS) strain of HSV-1 virus on human E6SM cells.; format: functional; in short: as §4
[14] = test system: E6SM; test: 50% Minimum inhibitory concentration which is required to reduce cytopathogenicity induced by (Lyons) strain of HSV-2 virus on human E6SM cells.; format: functional; in short: as §4
[15] = test system: E6SM; test: 50% Minimum inhibitory concentration which is required to reduce cytopathogenicity induced by (Mc Intyre) strain of HSV-1 virus on human E6SM cells.; format: functional; in short: as §4
[16] = test system: E6SM; test: 50% Minimum inhibitory concentration which is required to reduce cytopathogenicity induced by TK-(B2006) strain of HSV-1 virus on human E6SM cells.; format: functional; in short: as §4
[17] = Minimum cytotoxic concentration which causes microscopically detectable alteration of normal cell morphology after 2 days of incubation.; format: functional; settings: 48 h
In short: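 Uninfected E6SM cells exposed to compound for 2 days. Minimum concentration giving a microscopically detectable change in normal cell morphology recorded.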

[18] = test system: E6SM; test: 50% Minimum inhibitory concentration which is required to reduce cytopathogenicity induced by (F) strain of HSV-1 virus on human E6SM cells.; format: functional; in short: as §4
[19] = test system: FM3A; test: EC50 is the cytotoxic concentration of compound required to reduce FM3A/TK- (Thymidine kinase deficient murine mammary carcinoma cells) cell viability by 50%.; format: functional, cell-based; settings: Mus musculus
In short: (§5)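 Murine L1210 or FM3A-derived cells seeded at 5 × 10^5 cells/mL with varying compound concentrations. Incubated 2 days at 37 °C in humidified CO2. Viable cells counted with a Coulter counter. Value is the concentration reducing viable cell number by 50%.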

[20] = test system: FM3A; test: EC50 is the cytotoxic concentration of compound required to reduce FM3A/TK- HSV-1TK+ cell viability by 50%.; format: functional, cell-based; settings: Mus musculus; in short: as §5
[21] = test system: FM3A; test: EC50 is the cytotoxic concentration of compound required to reduce FM3A (murine mammary carcinoma cells) cell viability by 50%.; format: functional, cell-based; settings: Mus musculus; in short: as §5
[22] = test system: HEL; test: 50% Minimum inhibitory concentration which is required to reduce cytopathogenicity induced by TK-(B2006) strain of HSV-1 virus on human embryonic HEL cells.; format: functional; in short: as §4
[23] = test system: HEL; test: 50% Minimum inhibitory concentration which is required to reduce cytopathogenicity induced by (G) strain of HSV-2 virus on human embryonic HEL cells.; format: functional; in short: as §4
[24] = test system: HEL; test: 50% Minimum inhibitory concentration which is required to reduce cytopathogenicity induced by (KOS) strain of HSV-1 virus on human embryonic HEL cells.; format: functional; in short: as §4
[25] = test system: HEL; test: 50% Minimum inhibitory concentration which is required to reduce cytopathogenicity induced by (Lyons) strain of HSV-2 virus on human embryonic HEL cells.; format: functional; in short: as §4
[26] = test system: HEL; test: 50% Minimum inhibitory concentration which is required to reduce cytopathogenicity induced by (Mc Intyre) strain of HSV-1 virus on human embryonic HEL cells.; format: functional; in short: as §4
[27] = test system: L1210; test: EC50 is the cytotoxic concentration of compound required to reduce L1210 (murine leukemia cells) cell viability by 50%.; format: functional, cell-based; settings: Mus musculus; in short: as §5
[28] = test system: MOLT-4; test: EC50 is the cytotoxic concentration of compound required to reduce Molt4/C8 (human T-lymphocyte) cell viability by 50%.; format: functional, cell-based; in short: as §1

Row | SMILES | CC50 [1] | EC50 [2] | CC50 [3] | EC50 [4] | EC50 [5] | EC50 [6] | EC50 [7] | CC50 [8] | Selectivity index [9] | Selectivity index [10] | MIC [11] | MIC [12] | MIC [13] | MIC [14] | MIC [15] | MIC [16] | MCC [17] | MIC [18] | EC50 [19] | EC50 [20] | further results
1 | Cc1cn([C@H]2C[C@H](N=[N+]=[N-])[C@@H](CO)O2)c(=O)[nH]c1=O [ZIDOVUDINE] | > 200 µg/mL | > 25 µg/mL | > 100 µg/mL | 0.0007 µg/mL (≈ 0.00262 µM) | 0.0009 µg/mL (≈ 0.00337 µM) | 0.0005 µg/mL (≈ 0.00187 µM) | 0.0007 µg/mL (≈ 0.00262 µM) | 1.5 µg/mL (≈ 5.61 µM) | >100000 | 3000 | – | – | – | – | – | – | – | – | – | – | –
2 | Nc1nc2c(ncn2COC(CO)CO)c(=O)[nH]1 [GANCICLOVIR] | – | – | – | – | – | – | – | – | – | – | 0.006 µg/mL (≈ 0.0235 µM) | 0.002 µg/mL (≈ 0.00784 µM) | 0.001 µg/mL (≈ 0.00392 µM) | 0.002 µg/mL (≈ 0.00784 µM) | 0.003 µg/mL (≈ 0.0118 µM) | 5 µg/mL (≈ 19.6 µM) | > 100 µg/mL | 0.002 µg/mL (≈ 0.00784 µM) | – | – | –
3 | NC(=O)c1ncn([C@@H]2O[C@H](CO)[C@@H](O)[C@H]2O)n1 [RIBAVIRIN] | – | – | – | – | – | – | – | – | – | – | 150 µg/mL (≈ 614 µM) | 50 µg/mL (≈ 205 µM) | 60 µg/mL (≈ 246 µM) | 100 µg/mL (≈ 409 µM) | 90 µg/mL (≈ 369 µM) | 150 µg/mL (≈ 614 µM) | > 400 µg/mL | 80 µg/mL (≈ 328 µM) | – | – | –
4 | CO/N=C1/C[C@H](n2cc(C)c(=O)[nH]c2=O)O[C@@H]1CO.CO/N=C1\C[C@H](n2cc(C)c(=O)[nH]c2=O)O[C@@H]1CO | > 200 µg/mL | > 100 µg/mL | > 200 µg/mL | 26 µg/mL | 27 µg/mL | 3.3 µg/mL | 4.6 µg/mL | 182 µg/mL | 8 | 64 | > 200 µg/mL | > 200 µg/mL | > 200 µg/mL | > 200 µg/mL | > 200 µg/mL | > 200 µg/mL | > 200 µg/mL | > 200 µg/mL | > 200 µg/mL | > 200 µg/mL | EC50 [21]: > 200 µg/mL; MIC [22]: > 50 µg/mL; MIC [23]: > 50 µg/mL; MIC [24]: 50 µg/mL; MIC [25]: 35 µg/mL; MIC [26]: > 50 µg/mL; EC50 [27]: 112 µg/mL; EC50 [28]: > 200 µg/mL
5 | Cc1cn(C2C/C(=[N+](/[O-])O)C(CO)O2)c(=O)[nH]c1=O (configuration not stated) | > 200 µg/mL | > 100 µg/mL | 247 µg/mL (≈ 911 µM) | 13 µg/mL (≈ 47.9 µM) | 10 µg/mL (≈ 36.9 µM) | 0.86 µg/mL (≈ 3.17 µM) | 1.2 µg/mL (≈ 4.42 µM) | 91 µg/mL (≈ 336 µM) | 25 | 102 | > 200 µg/mL | > 200 µg/mL | 35 µg/mL (≈ 129 µM) | > 200 µg/mL | 35 µg/mL (≈ 129 µM) | > 200 µg/mL | > 200 µg/mL | 9 µg/mL (≈ 33.2 µM) | > 200 µg/mL | > 200 µg/mL | EC50 [21]: > 200 µg/mL; EC50 [27]: 25 µg/mL (≈ 92.2 µM); EC50 [28]: 17 µg/mL (≈ 62.7 µM)

Reference: ChEMBL document CHEMBL1130413, “Novel 3'-C/N-substituted 2',3'-beta-D-dideoxynucleosides as potential chemotherapeutic agents. 1. Thymidine derivatives: synthesis, structure, and broad spectrum antiviral properties” (J Med Chem, 1997)
